Results pooled from the literature.

SMILES	tested on	assay	test system	conditions	measurement	result
CN(C)[C@H]1C[C@@]23CC[C@@]4(O2)C(=CC[C@]2(C)C(c5ccc6ccncc6c5)=CC[C@H]24)C=C3[C@@H](O)[C@@H]1O	human PBMC	cell growth or viability, flow cytometry	–	–	CC50	100 µM
N#Cc1ccc(NC(=S)NN=Cc2ccccc2)cc1	CRFK	cell growth or viability, MTS	–	–	CC50	> 100 mg/L
Cl.Cl.O=C(CCN1CCCCC1)c1ccc(-c2ccc(C(=O)CCN3CCCCC3)cc2)cc1	–	–	Sprague-Dawley rat, plasma	oral, 25 mg/kg	half-life	6.05 h
N#Cc1ccc(NC(=S)NN=Cc2ccc(F)cc2)cc1	CRFK	cell growth or viability, MTS	–	–	CC50	> 100 mg/L
O=C(Nc1cccnn1)N1CCN([C@@H]2CCOc3cc(C(F)(F)F)ccc32)CC1	–	–	male Sprague-Dawley rat, brain	oral, 1 mg/kg, 4 h	concentration	438 ng/g
CC[C@@]1(O)C(=O)OCc2c1cc1n(c2=O)Cc2cc3ccccc3nc2-1	MDCK	–	Caco-2	100 µM, 105 min, pH 7.4	Papp B→A	100 nm/s
O=C(O)C(F)(F)C(F)(F)C(F)(F)C(F)(F)C(F)(F)C(F)(F)C(F)(F)F	Solute carrier family 22 member 6 (SLC22A6, Homo sapiens, UniProt Q4U2R8)	transporter uptake, substrate	HEK293	2.5 min, pH 7.4	Km	65.8 µM
COC(=O)C(NC(=O)c1cn(CCCCCF)c2ccccc12)C(C)(C)C (stereo not drawn)	–	–	male Sprague-Dawley rat, plasma	subcutaneous, 200 µg/kg	half-life	17.1 h
COC(=O)[C@H]1[C@@H](OC(=O)c2ccccc2)C[C@@H]2CC[C@H]1N2C	–	–	male Sprague-Dawley rat, plasma	intraperitoneal, 10 mg/kg, 1 h	concentration	0.31 µg/mL
